Screens as filed in PubChem BioAssay.
Hits are enriched below; roughly 3% of the tested compounds scored in any of these assays.
NSD2 HMT inh: blocks human histone methyltransferase NSD2 | O96028 | NSD2 peptide methylation, AlphaScreen, 120 min | inhibition, % at 12.5 µM | 310,000 tested, 0.54% active | AID 743445; in the data active means inhibition above about 50%
esBAF inh: inhibitors of esBAF chromatin remodeling in mouse ES cells | 350,000 tested, 2% active | Bmi1-luciferase knock-in reporter, 24 h; 100% = twice the neutral-well signal | reporter increase, % at 12.5 µM | AID 602393; in the data active means activation above about 40%;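 further: a rise in the Bmi1 reporter signal indicates esBAF inhibition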
Xi reactivation: activators of X-chromosome reactivation in mouse fibroblasts | activation, % at 7.58 µM | XiGFP mouse fibroblasts, % GFP-positive cells imaging, 3 d; cells co-treated with 5-aza-dC sensitizer; scaled so ellipticine positive control = 100% | 360,000 tested, 0.055% active | AID 743238;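 active means mean normalized replicate activation at least 10% and every replicate at or above 10%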
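System: 68-5-11 XiGFP fibroblast line | Buffer or medium: DMEM containing 5-aza-dC | Compound: Single point | Times: Compounds 3 days, fix/stain 15 min at room temperature | Benchmarks: Positive control ellipticine, 6 µM final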
MITF act: activators of MITF-driven TRPM1 promoter activity in SK-MEL-5 cells | SK-MEL-5 TRPM1-promoter luciferase, 24 h; % of positive control, neutral wells = 0 | activation, % at 12.5 µM | AID 588334 | 300,000 tested, 0.75% active;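 active means mean activation of at least 80% with every replicate also reaching 80%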
CASP6 VEID inh: blocks human caspase-6 cleavage activity. P55212. purified caspase-6, Z-VEID-R110 cleavage fluorescence. inhibition, % at 12.5 µM. 350,000 tested, 0.53% active. AID 686996;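 active means mean inhibition across replicates at least about 35%, with every replicate also reaching that limit, limit read from the data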
Target sequence (P55212 24-179 limits assumed): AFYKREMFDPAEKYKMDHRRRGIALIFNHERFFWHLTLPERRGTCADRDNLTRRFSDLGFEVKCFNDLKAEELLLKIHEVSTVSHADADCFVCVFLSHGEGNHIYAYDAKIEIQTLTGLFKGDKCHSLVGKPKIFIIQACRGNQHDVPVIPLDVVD
Target sequence (P55212 194-293 limits assumed): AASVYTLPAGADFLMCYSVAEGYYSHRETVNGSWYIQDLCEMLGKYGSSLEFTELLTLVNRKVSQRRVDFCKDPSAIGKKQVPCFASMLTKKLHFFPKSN
Wnt bcat act: Wnt/beta-catenin pathway activation; AID 743398; Wnt/beta-catenin reporter cell assay, activator, plate reader; 300,000 tested, 1.2% active; activation, % at 9.35 µM; in the data active means activation above about 30%, passing the limit was not always enough
Alpha artifact: counter-screen for NSD2 inhibitors: AlphaScreen artifacts; AC35, µM (top dose mostly 10 µM); AID 1053174; AlphaScreen artifact counterscreen, preloaded methylated H4 peptide; shares compounds with NSD2 HMT inh; 1,500 tested, 9.4% active; call rule not given here
Large screens that a line does not name were inactive (follow-up assays come after a bar, where shown).

CNC[C@H]1Oc2c(NC(=O)NC(C)C)cccc2C(=O)N(C)C[C@H]1C	none (no result: NSD2 HMT inh, esBAF inh, MITF act, CASP6 VEID inh, Wnt bcat act)
CS(=O)(=O)c1ccc2c(c1)sc1nc(=O)c(/C=C3/C=CC(=O)C(O)=C3)c(N)n12	NSD2 HMT inh 119 (no result: esBAF inh) | Alpha artifact 7.1µM
COC(=O)c1sccc1NC(=O)c1ccc(C)cc1	none
CC(C)c1ccc(S(=O)(=O)N2CCN(CC(=O)Nc3ccc(Cl)cc3F)CC2)cc1	NSD2 HMT inh 120.4 | Alpha artifact inactive
Cc1cccc(S(=O)(=O)N2CCCCN3[C@H](CO)[C@H](c4ccc(C#CC5CC5)cc4)[C@H]3C2)c1	none (no result: NSD2 HMT inh, esBAF inh, MITF act, Wnt bcat act)
C=CCn1c(SCC(=O)c2ccc(O)c(O)c2)nnc1-c1cccnc1	NSD2 HMT inh 72, CASP6 VEID inh 61 (no result: esBAF inh) | Alpha artifact inactive
c1cc(-c2ccoc2)n2ccnc2c1	NSD2 HMT inh 105 (no result: MITF act) | Alpha artifact inactive
COc1ccc2c3c(n(C)c2c1)[C@H](CO)N(CC1CCOCC1)CC31CN(C(C)=O)C1	none (no result: NSD2 HMT inh, esBAF inh, MITF act, CASP6 VEID inh, Wnt bcat act)
Cc1cc(C)n(CCC(=O)N2CCN(S(=O)(=O)c3ccccc3)CC2)n1	NSD2 HMT inh 54.0 | Alpha artifact inactive
Nc1cccc2c(O)cc(S(=O)(=O)O)cc12	none (no result: NSD2 HMT inh, Xi reactivation, CASP6 VEID inh, Wnt bcat act)
Cc1ccc(OCc2nc3ccccc3[nH]2)cc1	none
CC1CCN(C(=O)/C=C/c2ccc(C(C)(C)C)cc2)CC1	none (no result: esBAF inh)
Cc1cccc(NC(=O)CSCC(=O)NCc2cccc(C(F)(F)F)c2)c1	NSD2 HMT inh 98 | Alpha artifact inactive
Cn1c(=O)cc(SCC(=O)N2CCOCC2)c2ccc(Cl)cc21	NSD2 HMT inh 55.3 (no result: Xi reactivation, MITF act, CASP6 VEID inh) | Alpha artifact inactive
N#C[C@H]1[C@@H](c2ccc(C3=CCCCC3)cc2)[C@H](CO)N1C(=O)NC1CCCCC1	none (no result: NSD2 HMT inh, MITF act, Wnt bcat act)
C/C(CC(=O)Nc1ccccn1)=N\NC(=O)C(=O)Nc1cccc(Cl)c1C	NSD2 HMT inh 60.0 (no result: Xi reactivation, CASP6 VEID inh, Wnt bcat act) | Alpha artifact inactive
CCOC(=O)CCCCC(=O)c1[nH]c(=O)[nH]c1CSc1nc(C)cc(=O)[nH]1	NSD2 HMT inh 106 (no result: Xi reactivation) | Alpha artifact inactive
Cc1ccc(N2C(=O)N(CC(=O)Nc3cccc([N+](=O)[O-])c3C)C(=O)C2C)cc1 (configuration not stated)	NSD2 HMT inh 92 (no result: esBAF inh) | Alpha artifact inactive
Cc1ccc(S(=O)(=O)N2CCCCC2CCNC(=O)C(=O)Nc2ccccc2F)cc1 (configuration not stated)	NSD2 HMT inh 95 | Alpha artifact inactive
O=C(NC1CCN(Cc2ccccc2)CC1)c1ccc(S(=O)(=O)NCc2ccco2)cc1	none (no result: CASP6 VEID inh)
CC(=O)N(C)C[C@@H]1Oc2cc(-c3ccncc3)ccc2S(=O)(=O)N([C@H](C)CO)C[C@@H]1C	none (no result: NSD2 HMT inh, MITF act, Wnt bcat act)
S=C1NCN(Cc2ccco2)CN1CCc1ccccc1	NSD2 HMT inh 53 (no result: esBAF inh, MITF act) | Alpha artifact inactive
Cc1cccc(C(=O)NCc2nnc(SCC(=O)Nc3nnc(C)s3)n2C)c1	NSD2 HMT inh 89.9 | Alpha artifact inactive
CCCc1cn([C@H]2C[C@@H]3O[C@@H](CO)CC[C@@H]3O[C@@H]2CCc2ccc(-c3cccc(OC)c3)cc2)nn1	none (no result: NSD2 HMT inh, esBAF inh, Xi reactivation, MITF act, Wnt bcat act)
COc1ccc2c3c([nH]c2c1)[C@H](CO)N(C(=O)C1CCOCC1)CC31CN(Cc2nccs2)C1	none (no result: NSD2 HMT inh, esBAF inh, MITF act, Wnt bcat act)
CCn1c(SCC(=O)c2ccc(O)c(O)c2)nnc1-c1ccccc1OC	NSD2 HMT inh 88 (no result: Xi reactivation, CASP6 VEID inh, Wnt bcat act) | Alpha artifact inactive
CCNC1CCC(Nc2ccnc3cc(Cl)ccc23)CC1 (configuration not stated)	NSD2 HMT inh 89.0 | Alpha artifact inactive
CN(C)CC#Cc1ccc([C@H]2[C@@H](CO)N3CCCCN(C(=O)C4CCCC4)C[C@@H]23)cc1	none (no result: NSD2 HMT inh, esBAF inh, Xi reactivation, MITF act, Wnt bcat act)
Nc1ccc2c(c1)OCCOCCOCCOCCOCCO2	NSD2 HMT inh 64.4 (no result: esBAF inh) | Alpha artifact inactive
CCOc1ccc(NC(=S)Nc2cccc3cnccc23)cc1	none (no result: esBAF inh, CASP6 VEID inh)
Cc1ccccc1-c1nnc2n1N=C(c1ccc(O)c(O)c1)CS2	NSD2 HMT inh 69 (no result: esBAF inh, Xi reactivation, MITF act, CASP6 VEID inh, Wnt bcat act) | Alpha artifact inactive
CCN(CC)C(=O)COC(=O)C1=NN(c2cc(C)ccc2C)C(=O)CC1	NSD2 HMT inh 59 | Alpha artifact inactive
O=C(Cc1ccncc1)NCC[C@@H]1CC[C@H](NC(=O)C2CCCCC2)[C@H](CO)O1	none (no result: NSD2 HMT inh, MITF act, Wnt bcat act)
O=C(C1CC1)N1[C@@H](CO)[C@@H](c2ccccc2)C12CN(Cc1cncnc1)C2	none (no result: NSD2 HMT inh, esBAF inh, MITF act, Wnt bcat act)
COc1cccc(-c2cnc3c(c2)C(=O)N([C@@H](C)CO)C[C@H](C)[C@H](CN(C)Cc2ccncc2)O3)c1	none (no result: NSD2 HMT inh, MITF act, Wnt bcat act)
C[C@H](CO)N1C[C@H](C)[C@H](CN(C)C(=O)Nc2ccc(F)cc2)Oc2cc(-c3ccc(F)cc3)ccc2S1(=O)=O	none (no result: NSD2 HMT inh, esBAF inh, MITF act, CASP6 VEID inh, Wnt bcat act)
Cc1noc(C)c1-c1ccc(C(=O)NCC2CC2)c2occc12	none (no result: MITF act)
O=C(CN1C(=O)/C(=C/c2ccco2)SC1=S)Nc1ccc(O)c(C(=O)O)c1	NSD2 HMT inh 116 | Alpha artifact inactive
CCC1CC(CSc2ncn[nH]2)OC1=O (configuration not stated)	NSD2 HMT inh 56 (no result: Xi reactivation, MITF act, CASP6 VEID inh) | Alpha artifact inactive
COc1ccc(CCNC(=O)Nc2ccc3c(c2)c(=O)n(C)n3CC=C(C)C)cc1OC	NSD2 HMT inh 52 (no result: MITF act) | Alpha artifact inactive
